Eight molecules from ChEMBL document CHEMBL2086264 can be followed below.

The nature of test [1]: Inhibition of Staphylococcus aureus PlsY expressed in Escherichia coli FB23281 using [U-14C]glycerol-PO4 as substrate after 20 mins by scintillation counting. In a few lines: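 Membranes from E. coli FB23281 (ΔplsY) expressing S. aureus PlsY (SA1187), 4 µg per reaction. pH 7.4 buffer of 100 mM Tris–HCl, 150 mM NaCl, 1 mg/mL BSA and 5 mM Na3VO4, with 100 µM [U-14C]glycerol-PO4. Started with 16:0-PO4 (final 100 µM), 20 min at 37°C. Spotted on filter discs, washed in graded ice-cold TCA, scintillation counted.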

In test [2] the test system is Enterococcus faecalis. The test can be described thus: Antibacterial activity against Enterococcus faecalis ATCC 33186 after overnight incubation by microbroth dilution assay. Format: functional. In a few lines:
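CLSI microbroth dilution in Mueller-Hinton broth; compounds dissolved in DMSO, twofold serial dilutions giving final 200–0.0125 µg/mL. Inoculum from single colony grown at 37°C to mid-log (OD600 0.5), diluted to final OD600 0.0005 (~10^5 CFU/mL). Incubated overnight at 37°C; MIC = lowest concentration inhibiting 90% of visible growth.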
Background: Broth dilution looks for growth in wells or tubes with falling amounts of substance.

Test [3] concerns Streptococcus pneumoniae. The test can be described thus: Antibacterial activity against Streptococcus pneumoniae R6 after overnight incubation by microbroth dilution assay. Format: functional. Summed up: (§1)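 CLSI M7A7 microbroth dilution in Mueller-Hinton broth; S. pneumoniae broth given 5% lysed horse blood. DMSO stocks of 10 mg/mL; twofold dilutions to final 200–0.0125 µg/mL. Mid-log inoculum (OD600 0.5) diluted to final OD600 0.0005 (~10^5 CFU/mL). Overnight at 37°C; MIC is the lowest concentration inhibiting 90% of visible growth.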

The test system of test [4] is Bacillus anthracis. The experiment in a line: Antibacterial activity against Bacillus anthracis after overnight incubation by microbroth dilution assay. Format: functional.
Test [5] deals with Bacillus subtilis. The test can be described thus: Antibacterial activity against Bacillus subtilis ATCC 23857 after overnight incubation by microbroth dilution assay. The class given is functional. Summed up:
as §1

In test [6] the test system is Bacillus anthracis. The experiment in a line: Inhibition of protein synthesis in Bacillus anthracis sterne assessed as Inhibition of [3H]amino acid incorporation into protein incubated for 15 mins prior to [3H]amino acid addition measured after 30 mins by scintillation counting. The class given is functional, organism-based.
Test [7] relates to Bacillus anthracis. The experiment in a line: Inhibition of DNA synthesis in Bacillus anthracis sterne assessed as Inhibition of [3H]thymidine incorporation into DNA incubated for 15 mins prior to [3H]thymidine addition measured after 30 mins by scintillation counting. The class given is functional, organism-based.
Test [8] deals with Bacillus anthracis. The experiment in a line: Inhibition of RNA synthesis in Bacillus anthracis sterne assessed as Inhibition of [3H]uracil incorporation into RNA incubated for 15 mins prior to [3H]uracil addition measured after 30 mins by scintillation counting. Format: functional, organism-based.
The subject of test [9] is Staphylococcus aureus. The experiment in a line: Antibacterial activity against Staphylococcus aureus ATCC 29213 after overnight incubation by microbroth dilution assay. Format: functional. In a few lines:
as §1

Converted amounts (≈) assume the structure as drawn. The source made the active and inactive calls. The calls are words filed in the database; no cut-off is given here.

The IC50 is the midpoint of a concentration-inhibition curve. A low value points to greater potency in that assay. The MIC90 is an inhibitory concentration at the 90% level, which refers to growth in some studies and to a panel of isolates in others. Lower therefore signals higher susceptibility. Turning to `CCCCCCCCCCCCCCCC(=O)NS(=O)(=O)Oc1ccc(C(=O)OCC)cc1`, in test [1], the IC50 is 10 µM. The MIC90 in test [2] is more than 200 µg/mL; in test [3], 1.56 µg/mL (≈ 3.23 µM); in [4], 3.13 µg/mL (≈ 6.47 µM); in [5], more than 200 µg/mL; in test [9], 6.25 µg/mL (≈ 12.9 µM). Moreover, the inhibition result in test [6], in test [7] and in [8] was “Active” throughout.
As for `CCCCCCCCCCCCCCCC(=O)NS(=O)(=O)Oc1cccc(Cl)c1`, half-maximal inhibition in test [1] (IC50) required 14 µM. The MIC90 was 100 µg/mL (≈ 224 µM) in test [2]; more than 200 µg/mL in [3]; 3.13 µg/mL (≈ 7.02 µM) in test [4]; 100 µg/mL (≈ 224 µM) in test [5]; more than 200 µg/mL in test [9]. In addition, the inhibition result in test [6], in [7] and in [8] was “Active” in each case.
In test [1], `CCCCCCCCCCCCCCCC(=O)NS(=O)(=O)OC1CCN(C(=O)OC(C)(C)C)CC1` displayed an IC50 of 15 µM. For the same molecule, the MIC90 in test [2] is more than 200 µg/mL; in test [3] it was more than 200 µg/mL; in test [4], 3.13 µg/mL (≈ 6.03 µM); in test [5] it was more than 200 µg/mL; in [9], more than 200 µg/mL. The inhibition entry in test [6], in test [7] and in test [8] was “Active” each time.
For the molecule `CCCCCCCCCCCCCCCC(=O)NS(=O)(=O)Oc1ccc(CC(=O)OC)cc1`, in test [1], the IC50 is 11 µM. The MIC90 in test [2] is more than 200 µg/mL; in test [3] it was 0.78 µg/mL (≈ 1.61 µM); in test [4] it was 3.13 µg/mL (≈ 6.47 µM); in test [5], more than 200 µg/mL; in [9], 25 µg/mL (≈ 51.7 µM). Moreover, the inhibition result in [6], in test [7] and in [8] was “Active” each time.
In [1], `O=C(/C=C/c1ccc(-c2ccccc2)cc1)NS(=O)(=O)Oc1ccccc1` displayed an IC50 of more than 100 µM. Moreover, the MIC90 in test [2] is 50 µg/mL (≈ 132 µM); in [3], 100 µg/mL (≈ 264 µM); in test [4], 100 µg/mL (≈ 264 µM); in [5], more than 200 µg/mL; in test [9], 25 µg/mL (≈ 65.9 µM). For the same molecule, the inhibition entry in test [6], in test [7] and in test [8] was “Active” in each case.
As to `CCCCCCCCCCCCCCCC(=O)NS(=O)(=O)OC` [METHYL PALMITOYLSULFAMATE], the IC50 in [1] was 80 µM. The MIC90 was more than 200 µg/mL in test [2]; more than 200 µg/mL in test [3]; more than 100 µg/mL in test [4]; more than 200 µg/mL in [5]; more than 200 µg/mL in test [9]. Besides, the inhibition entry in [6], in test [7] and in [8] was “Active” throughout.
The molecule `CCCCCCCCCCCCCCCC(=O)NS(=O)(=O)OC1CCNCC1` came in with an IC50 in [1] of more than 100 µM. Moreover, the MIC90 was more than 200 µg/mL in [2]; more than 200 µg/mL in [3]; more than 100 µg/mL in test [4]; more than 200 µg/mL in [5]; more than 200 µg/mL in test [9]. Also, the inhibition result in test [6], in test [7] and in [8] was “Active” in each case.
As for `CCCCCCCCCCCCCCCC(=O)NS(=O)(=O)OC1CCOCC1`, in test [1], inhibition was half-maximal at 30 µM (IC50). In addition, the MIC90 in [2] is more than 200 µg/mL; in [3], more than 200 µg/mL; in test [4] it was 3.13 µg/mL (≈ 7.46 µM); in test [5] it was more than 200 µg/mL; in [9], more than 200 µg/mL. Further, the inhibition result in [6], in test [7] and in test [8] was “Active” each time.
